From the M2OR odorant receptor database

The compounds below were run against T1, UniProt Q8VGZ7. Settings: stereoisomer not certain.
T1 sequence (whole entry): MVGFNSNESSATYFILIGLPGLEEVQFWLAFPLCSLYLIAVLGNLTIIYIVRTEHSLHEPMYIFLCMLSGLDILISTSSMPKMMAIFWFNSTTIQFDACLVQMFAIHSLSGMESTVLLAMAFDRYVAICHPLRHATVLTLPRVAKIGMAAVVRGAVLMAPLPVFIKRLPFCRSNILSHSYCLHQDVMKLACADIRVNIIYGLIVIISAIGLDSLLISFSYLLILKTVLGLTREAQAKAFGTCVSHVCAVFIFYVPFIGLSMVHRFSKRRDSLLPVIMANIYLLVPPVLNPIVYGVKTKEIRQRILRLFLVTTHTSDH
Outline: (§1)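 Assay methods differ from source to source, frequently being transient luciferase assays in mammalian cell lines. For each receptor–molecule pair, the label responsive (active) applies when the original authors judged the measured signal statistically different from baseline, and non-responsive (inactive) applies otherwise.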

Odorant receptor agonist call, inactive:
Cc1ccc(C(C)C)c(O)c1
COC(OC)c1ccccc1
COc1ccccc1
CCC=CCCCCC=O
CSSSC
C1CCOC1
CC(C)CCN
CCN(CC)CC
CC1CC=CCCCCCCCCCC(=O)C1 (stereo not given)
CCC=CCCC=CC=O
CC(=O)OC1(C)CCC23CC1C(C)(C)C2CCC3C (stereo not given)
CNc1ccccc1C(=O)OC
c1ccc2ncccc2c1
O=C(O)C1CCC1
CCCO
CCCCCCCCOC=O
C=CC(=O)CCCCC
CC(=O)C1(C)CC2=C(CCCC2(C)C)CC1C (stereo not given)
CCCCCC=CCCC=O
CCCCCOC(=O)CCC
C1CCOCC1
CC(=O)OCc1ccc2c(c1)OCO2
COc1cnccn1
CCOC(=O)C(C)CC (stereo not given)
CC=C(C)C=O
C=C(C)C1CCC(C)C(O)C1 (stereo not given)
CCCCCC(C=O)=Cc1ccccc1
C=C(C)C1CC=C(C)CC1 (stereo not given)
Cc1occc1SSc1ccoc1C
Cc1ccc(C(C)C)cc1

What follows are compounds tested against T2, UniProt Q8VH16. Settings: stereoisomer not certain.
T2 sequence (whole entry): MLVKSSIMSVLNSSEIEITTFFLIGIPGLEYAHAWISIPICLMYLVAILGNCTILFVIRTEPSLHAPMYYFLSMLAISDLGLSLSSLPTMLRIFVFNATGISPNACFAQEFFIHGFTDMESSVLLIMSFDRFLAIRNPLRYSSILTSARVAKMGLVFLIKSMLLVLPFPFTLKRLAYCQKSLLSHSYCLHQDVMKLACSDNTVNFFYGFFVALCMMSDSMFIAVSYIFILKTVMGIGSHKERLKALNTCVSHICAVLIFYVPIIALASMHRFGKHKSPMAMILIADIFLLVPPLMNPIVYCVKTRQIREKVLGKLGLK
Outline: as §1

Odorant receptor agonist call, inactive:
Cc1ccc(C(C)C)c(O)c1
COC(OC)c1ccccc1
COc1ccccc1
CCC=CCCCCC=O
CSSSC
C1CCOC1
CC(C)CCN
CCN(CC)CC
CC1CC=CCCCCCCCCCC(=O)C1 (stereo not given)
CCC=CCCC=CC=O
CC(=O)OC1(C)CCC23CC1C(C)(C)C2CCC3C (stereo not given)
CNc1ccccc1C(=O)OC
c1ccc2ncccc2c1
O=C(O)C1CCC1
CCCO
CCCCCCCCOC=O
C=CC(=O)CCCCC
CC(=O)C1(C)CC2=C(CCCC2(C)C)CC1C (stereo not given)
CCCCCC=CCCC=O
CCCCCOC(=O)CCC
C1CCOCC1
CC(=O)OCc1ccc2c(c1)OCO2
COc1cnccn1
CCOC(=O)C(C)CC (stereo not given)
CC=C(C)C=O
C=C(C)C1CCC(C)C(O)C1 (stereo not given)
CCCCCC(C=O)=Cc1ccccc1
C=C(C)C1CC=C(C)CC1 (stereo not given)
Cc1occc1SSc1ccoc1C
Cc1ccc(C(C)C)cc1
